Results on four compounds are retold here after ChEMBL document CHEMBL2029200, “Discovery of a novel melanin concentrating hormone receptor 1 (MCHR1) antagonist with reduced hERG inhibition” (Bioorg Med Chem Lett, 2012).

The target of test [1] is T1, Voltage-gated inwardly rectifying potassium channel KCNH2 (Homo sapiens, UniProt Q12809). Nature of the test: Binding affinity to human Erg.
In test [2] the test system is Mus musculus. Nature of the test: Antiobesity activity in high fat diet-fed MCHR1-knockout C57BL/6 mouse assessed as reduction in body weight at 100 mg/kg, po daily measured for 34 weeks relative to control. The class given is functional, organism-based. Details: dose 100 mg/kg. In a few lines: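 Wild-type and MCHR1-knockout female C57BL/6 mice given compound mixed into a 60% kCal fat high-fat diet. Body weight gain at study end compared with vehicle.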

In test [3] the test system is Mus musculus. The test can be described thus: Antiobesity activity in high fat diet-fed C57BL/6 mouse assessed as reduction in body weight at 3 mg/kg, po daily measured up to day 137 relative to control. The class given is functional, organism-based. Details: dose 3 mg/kg.
In test [4] the test system is Mus musculus. Nature of the test: Antiobesity activity in high fat diet-fed C57BL/6 mouse assessed as reduction in body weight at 10 mg/kg, po daily measured up to day 137 relative to control. Format: functional, organism-based. The arrangement: dose 10 mg/kg. The procedure, abridged: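 Male/female unspecified C57BL/6 mice weaned at 4–5 weeks and kept on high-fat diet for over 24 weeks before dosing. Body weight followed for 137 days against vehicle.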

Test [5] deals with Mus musculus. The test can be described thus: Antiobesity activity in high fat diet-fed C57BL/6 mouse assessed as reduction in food intake at 3 to 10 mg/kg, po daily measured up to day 137 relative to control. The class given is functional, organism-based.
The target in test [6] is Melanin-concentrating hormone receptor 1 (Homo sapiens, UniProt Q99705). The test can be described thus: Displacement of [125I]-MCH from MCHR1 after 2 hrs by scintillation counting. In a few lines: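 Competition binding on MCHR1 membrane preparation with 125I-MCH tracer. Compound diluted in 50 mM Tris pH 7.4, 10 mM MgCl2, 2.5 mM EDTA, 0.2% BSA. Incubation 2 h at 37 °C with shaking. Bound and free ligand separated by vacuum filtration through BSA-pretreated filter plates. Filters washed 4 times in Hepes/NaCl/BSA buffer, then counted by scintillation.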
Chain of Melanin-concentrating hormone receptor 1 (Q99705 whole entry): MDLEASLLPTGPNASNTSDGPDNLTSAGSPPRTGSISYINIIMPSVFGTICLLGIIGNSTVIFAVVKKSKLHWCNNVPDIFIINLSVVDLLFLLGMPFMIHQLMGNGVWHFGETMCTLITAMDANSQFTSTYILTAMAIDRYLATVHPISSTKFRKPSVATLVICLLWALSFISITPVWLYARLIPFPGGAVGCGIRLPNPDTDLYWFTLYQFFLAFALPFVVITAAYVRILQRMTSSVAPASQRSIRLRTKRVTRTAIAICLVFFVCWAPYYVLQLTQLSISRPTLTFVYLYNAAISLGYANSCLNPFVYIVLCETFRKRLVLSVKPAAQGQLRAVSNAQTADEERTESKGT

For test [7], the target named is T1, Voltage-gated inwardly rectifying potassium channel KCNH2. The test can be described thus: Inhibition of human Erg expressed in HEK293 cells assessed as rubidium efflux after 4 hrs by atomic absorbance spectrometric analysis.

Each structure is given as a SMILES string. Active and inactive are the calls of the source. The calls are words filed in the database; no cut-off is given here.

T1 sequence (Q12809 whole entry): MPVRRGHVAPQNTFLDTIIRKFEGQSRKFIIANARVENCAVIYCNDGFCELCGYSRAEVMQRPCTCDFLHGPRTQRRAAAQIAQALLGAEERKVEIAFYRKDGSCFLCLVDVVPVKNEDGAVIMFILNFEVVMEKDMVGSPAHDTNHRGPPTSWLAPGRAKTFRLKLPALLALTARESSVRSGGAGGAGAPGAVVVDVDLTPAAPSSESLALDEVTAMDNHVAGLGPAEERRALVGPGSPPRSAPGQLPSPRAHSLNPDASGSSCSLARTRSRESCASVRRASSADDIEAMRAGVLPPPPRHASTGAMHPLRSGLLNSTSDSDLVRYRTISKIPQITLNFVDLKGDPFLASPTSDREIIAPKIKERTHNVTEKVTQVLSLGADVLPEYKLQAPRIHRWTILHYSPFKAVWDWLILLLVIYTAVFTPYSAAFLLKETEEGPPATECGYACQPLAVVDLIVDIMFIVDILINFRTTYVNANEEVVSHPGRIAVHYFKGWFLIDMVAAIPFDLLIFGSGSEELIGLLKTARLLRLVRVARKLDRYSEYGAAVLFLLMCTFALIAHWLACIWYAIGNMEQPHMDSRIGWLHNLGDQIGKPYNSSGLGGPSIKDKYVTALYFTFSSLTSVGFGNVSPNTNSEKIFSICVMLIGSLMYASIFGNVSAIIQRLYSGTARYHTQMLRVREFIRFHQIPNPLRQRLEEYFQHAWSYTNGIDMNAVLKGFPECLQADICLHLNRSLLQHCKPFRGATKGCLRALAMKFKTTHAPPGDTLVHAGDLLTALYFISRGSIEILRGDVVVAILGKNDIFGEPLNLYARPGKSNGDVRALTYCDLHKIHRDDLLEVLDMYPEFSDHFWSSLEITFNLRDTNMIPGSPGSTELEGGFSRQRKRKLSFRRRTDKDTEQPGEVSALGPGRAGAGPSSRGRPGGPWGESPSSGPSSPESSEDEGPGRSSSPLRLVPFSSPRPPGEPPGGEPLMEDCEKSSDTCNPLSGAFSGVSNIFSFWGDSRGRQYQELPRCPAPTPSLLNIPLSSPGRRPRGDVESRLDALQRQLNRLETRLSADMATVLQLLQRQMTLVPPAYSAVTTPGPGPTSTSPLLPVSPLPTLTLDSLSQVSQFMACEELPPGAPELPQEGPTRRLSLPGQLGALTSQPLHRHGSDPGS

Broadly, the Ki is a measure of affinity in units of concentration, obtained from inhibition or displacement. Turning to `N=C(c1ccc(C(=O)Nc2ccc(Cl)cc2C(=O)Nc2ccc(Cl)cn2)cc1)N1CCCC(C(=O)O)C1` (stereo not drawn), the Ki in test [1] was greater than 10 µM.

On to `C[C@H]1c2c([nH]c3ccc(C(F)(F)F)cc23)C[C@H]2CCN(CCC3(C(=O)O)CCCCC3)C[C@@H]21`, for which the outcome in the test with Mus musculus [2] was inactive. Besides, the result in the test with Mus musculus [3], in the test on Mus musculus [4] and in the test on Mus musculus [5] was Active.

As for `CC(C)CC(N(C)C)C1(c2ccc(Cl)cc2)CCC1` (stereo not drawn), the result with Mus musculus [3] was Active.

As usually defined, the IC50 is the point on the concentration scale where inhibition reaches its midpoint. Take `C[C@H]1c2c([nH]c3ccc(C(F)(F)F)cc23)C[C@H]2CCN(CCC3(C(=O)O)CCOCC3)C[C@@H]21`: the figures for the IC50 in test [6] and in test [7] were 0.009 µM and greater than 5 µM, respectively.
